Source: ChEMBL document CHEMBL1828575, “Design, synthesis and antiproliferative activities of biarylolefins based on polyhydroxylated and carbohydrate scaffolds” (Eur J Med Chem, 2011)

Tests used:
Type in all cases: functional
[1] = test system: HOP-62; experiment: Cytotoxicity against human HOP62 cells assessed as cellular growth at 10 uM after 48 hrs by SRB assay
Method in brief: (§1)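 NCI60 single-dose screen of cells in RPMI 1640 with 5% FBS and 2 mM L-glutamine, preincubated 24 h at 37 °C, 5% CO₂. Cells were then exposed 48 h to compound added from DMSO stock. TCA-fixed, stained with 0.4% SRB in 1% acetic acid, dye solubilised in 10 mM Tris base and read at 515 nm. Growth is given as percent of untreated control.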

[2] = test system: T47D; experiment: Antitumor activity against human T47D cells after 48 hrs by SRB assay
Method in brief: (§2)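 NCI60 panel cells grown in RPMI 1640 with 5% FBS and 2 mM L-glutamine, plated at 5000–40,000 cells/well and preincubated 24 h at 37 °C, 5% CO₂. Compound was added from DMSO at five concentrations, 10-fold or 1/2 log dilutions, then incubated 48 h.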

[3] = test system: SK-OV-3; experiment: Cytotoxicity against human SKOV3 cells assessed as cellular growth at 10 uM after 48 hrs by SRB assay
Method in brief: (§3)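 NCI-60 panel lines grown in RPMI 1640 with 5% FBS and 2 mM L-glutamine. Plated at 5000–40,000 cells/well and preincubated 24 h at 37 °C, 5% CO₂, with time-zero plates fixed in TCA. Compounds, dissolved in DMSO and diluted in medium, were applied for 48 h. Cells were TCA-fixed (10% final for adherent, 16% for suspension) and stained with 0.4% SRB in 1% acetic acid. Dye was solubilised in 10 mM Tris base and read at 515 nm; growth was expressed as a percentage of untreated control.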

[4] = test system: HCT-15; experiment: Cytotoxicity against human HCT15 cells assessed as cellular growth at 10 uM after 48 hrs by SRB assay; method in brief: as §1
[5] = test system: SF-295; experiment: Antitumor activity against human SF295 cells after 48 hrs by SRB assay; settings: SF-295, 48 h
Method in brief: (§4)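 NCI60 panel in RPMI 1640 with 5% FBS and 2 mM L-glutamine. Cells were plated at 5000–40,000/well by doubling time, held 24 h, then time-zero plates were TCA-fixed. Five concentrations (10-fold or half-log dilutions of DMSO stocks) were applied for 48 h at 37 °C, 5% CO2. Cells were fixed with cold TCA (10% final adherent, 16% suspension) and stained with 0.4% SRB. Bound dye was dissolved in 10 mM Tris and read at 515 nm. GI50, TGI and LC50 were calculated per line.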

[6] = test system: SR; experiment: Antitumor activity against human SR cells after 48 hrs by SRB assay; method in brief: as §2
[7] = test system: MDA-MB-468; experiment: Antitumor activity against human MDA-MB-468 cells after 48 hrs by SRB assay; settings: MDA-MB-468, 48 h; method in brief: as §4
[8] = test system: NCI-H522; experiment: Antitumor activity against human NCI-H522 cells after 48 hrs by SRB assay; settings: NCI-H522, 48 h; method in brief: as §4
[9] = test system: NCI-H23; experiment: Cytotoxicity against human NCI-H23 cells assessed as cellular growth at 10 uM after 48 hrs by SRB assay; method in brief: as §3
[10] = test system: NCI-H460; experiment: Antitumor activity against human NCI-H460 cells after 48 hrs by SRB assay; settings: NCI-H460, 48 h; method in brief: as §4
[11] = test system: NCI-H322M; experiment: Antitumor activity against human NCI-H322M cells after 48 hrs by SRB assay; method in brief: as §4
[12] = test system: HT-29; experiment: Antiproliferative activity against human HT-29 cells after 48 hrs by SRB assay; settings: HT-29, 48 h; method in brief: as §4
[13] = test system: SK-MEL-5; experiment: Cytotoxicity against human SK-MEL-5 cells assessed as cellular growth at 10 uM after 48 hrs by SRB assay; method in brief: as §3
[14] = test system: UO-31; experiment: Cytotoxicity against human UO31 cells assessed as cellular growth at 10 uM after 48 hrs by SRB assay; method in brief: as §3
[15] = test system: SF-268; experiment: Antitumor activity against human SF268 cells after 48 hrs by SRB assay; settings: SF-268, 48 h; method in brief: as §4
[16] = test system: A549; experiment: Cytotoxicity against human A549 cells assessed as cellular growth at 10 uM after 48 hrs by SRB assay; method in brief: as §1
[17] = test system: SK-OV-3; experiment: Antitumor activity against human SKOV3 cells after 48 hrs by SRB assay; settings: SK-OV-3, 48 h; method in brief: as §2
[18] = test system: SN12C; experiment: Antitumor activity against human SN12C cells after 48 hrs by SRB assay; method in brief: as §2
[19] = test system: UACC-257; experiment: Cytotoxicity against human UACC257 cells assessed as cellular growth at 10 uM after 48 hrs by SRB assay; method in brief: as §3
[20] = test system: K562; experiment: Antitumor activity against human K562 cells after 48 hrs by SRB assay; settings: K562, 48 h; method in brief: as §4
[21] = test system: HCC 2998; experiment: Antitumor activity against human HCC2998 cells after 48 hrs by SRB assay; settings: HCC 2998, 48 h; method in brief: as §4
[22] = read-out: LC50 (the source's name)
[23] = read-out: pLC50 (the source's name) (converted)

COc1cc(/C(=C2\O[C@@H]([C@H]3COC(C)(C)O3)[C@H]3OC(C)(C)O[C@@H]23)c2ccc3ccccc3c2)cc(OC)c1OC
Activity [1]: 47.96% | GI50 ([2]; read-out: GI50): 3.45 µM | CC50 [2, 22]: > 100 µM | TGI ([2]; read-out: TGI): 40.6 µM | GI50 ([2]; read-out: pGI50 (converted)): 3.47 µM | CC50 [2, 23]: > 100 µM | TGI ([2]; read-out: pTGI (converted)): 40.7 µM | Activity [3]: 51.39% | Activity [4]: 59.71% | GI50 ([5]; read-out: GI50): 6.92 µM | CC50 [5, 22]: > 100 µM | TGI ([5]; read-out: TGI): 52.1 µM | GI50 ([5]; read-out: pGI50 (converted)): 6.92 µM | CC50 [5, 23]: > 100 µM | TGI ([5]; read-out: pTGI (converted)): 52.5 µM | GI50 ([6]; read-out: GI50): > 100 µM | CC50 [6, 22]: > 100 µM | TGI ([6]; read-out: TGI): > 100 µM | GI50 ([6]; read-out: pGI50 (converted)): 100 µM | CC50 [6, 23]: > 100 µM | TGI ([6]; read-out: pTGI): > 100 µM | GI50 ([7]; read-out: GI50): 4.02 µM | CC50 [7, 22]: > 100 µM | TGI ([7]; read-out: TGI): 21.1 µM | GI50 ([7]; read-out: pGI50 (converted)): 3.98 µM | CC50 [7, 23]: > 100 µM | TGI ([7]; read-out: pTGI (converted)): 20.9 µM | GI50 [8]: 2.26 µM | TGI [8]: 6.54 µM | CC50 [8, 22]: > 100 µM | Activity [9]: 46.18% | GI50 ([10]; read-out: GI50): 4.1 µM | CC50 [10, 22]: > 100 µM | TGI ([10]; read-out: TGI): > 100 µM | GI50 ([10]; read-out: pGI50 (converted)): 4.07 µM | CC50 [10, 23]: > 100 µM | TGI ([10]; read-out: pTGI): > 100 µM | GI50 ([11]; read-out: GI50): 6.74 µM | CC50 [11, 22]: > 100 µM | TGI ([11]; read-out: TGI): > 100 µM | GI50 ([11]; read-out: pGI50 (converted)): 5.75 µM | CC50 [11, 23]: > 100 µM | TGI ([11]; read-out: pTGI): > 100 µM | LC50 (50% net cell kill) [12]: > 100 µM | GI50 ([12]; read-out: GI50): 6 µM | TGI ([12]; read-out: TGI): > 100 µM | GI50 ([12]; read-out: pGI50 (converted)): 6.03 µM | CC50 [12, 23]: > 100 µM | TGI ([12]; read-out: pTGI (converted)): > 100 µM | Activity [13]: 38.25% | Activity [14]: 46.81% | LC50 (concentration killing 50% of cells relative to time zero) [15]: > 100 µM | GI50 ([15]; read-out: GI50): 3.13 µM | TGI ([15]; read-out: TGI): 15.9 µM | GI50 ([15]; read-out: pGI50 (converted)): 3.09 µM | CC50 [15, 23]: > 100 µM | TGI ([15]; read-out: pTGI (converted)): > 100 µM | Activity [16]: -9.4% | GI50 ([17]; read-out: GI50): 4.37 µM | CC50 [17, 22]: > 100 µM | TGI ([17]; read-out: TGI): > 100 µM | GI50 ([17]; read-out: pGI50 (converted)): 17.8 µM | CC50 [17, 23]: > 100 µM | TGI ([17]; read-out: pTGI (converted)): > 100 µM | GI50 ([18]; read-out: GI50): 3.65 µM | CC50 [18, 22]: > 100 µM | TGI ([18]; read-out: TGI): > 100 µM | GI50 ([18]; read-out: pGI50 (converted)): 3.16 µM | CC50 [18, 23]: > 100 µM | TGI ([18]; read-out: pTGI): > 100 µM | Activity [19]: 45.86% | GI50 ([20]; read-out: GI50): 4.02 µM | CC50 [20, 22]: > 100 µM | TGI ([20]; read-out: TGI): > 100 µM | GI50 ([20]; read-out: pGI50 (converted)): 3.98 µM | CC50 [20, 23]: > 100 µM | TGI ([20]; read-out: pTGI): > 100 µM | GI50 ([21]; read-out: GI50): 6.47 µM | CC50 [21, 22]: > 100 µM | TGI ([21]; read-out: TGI): > 100 µM | GI50 ([21]; read-out: pGI50 (converted)): 6.46 µM | CC50 [21, 23]: > 100 µM | TGI ([21]; read-out: pTGI (converted)): > 100 µM
